This is a sample that favours compounds with a hit; in the whole collection about 3.7% have one here.
KCC2 mod = modulates chloride dependent transport by human KCC2 | Q9H2X9 | KCC2 cells, thallium flux FluoZin-2 fluorescence | B-score of Tl+ flux slope (higher = more flux/activation; lower = inhibition) at 10 µM | 190,000 tested, 2.2% active;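 active = thallium flux slope and its plate-corrected score both differing from the plate sample mean at a set confidence after two filtering rounds, in either direction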;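 note: slope of fluorescence scaled to starting intensity during 10 to 20 s after thallium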
Calpain2 inh = blocks pig calpain II enzyme activity | 220,000 tested, 0.37% active | inhibition, % at 16 µM | purified calpain II, fluorogenic peptide substrate, 30 min;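 active = inhibition above about 50%, limit read from the data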
PKD1 inh = inhibitors of human PKD1 kinase; 200,000 tested, 0.056% active; AID 797; inhibition, % (concentration not given with the values); PKD1 kinase fluorescence polarization assay; in the data active = inhibition above about 50%
ROMK mod = modulates human ROMK potassium channel activity; P48048; Tet-inducible ROMK, thallium flux fluorescence; actives lie on both sides; B-score at 10 µM; 130,000 tested, 2% active;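 active = signal ratio slope over the read window, or its plate-corrected B-score, at least 3 SD from the plate mean, either direction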;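 note: B-score of the F/F0 ratio slope over 7 to 12 s after thallium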
Mdm2 ligase inh = Mdm2 E3 ligase (human) inhibition; Q00987; cell-based MDM2 ubiquitination luciferase reporter, 2 h; 0 = plate control, 100 = twice control, blank-subtracted; signal enhancement, % at 5 µM; 210,000 tested, 0.11% active; AID 1230;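 active = signal enhancement of 30% or more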;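 note: luminescence tracks abundance of the self-degrading MDM2-luciferase fusion protein; higher signal means inhibition of MDM2 E3 ligase activity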
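Test system: stable mammalian line carrying autodegrading MDM2–luciferase fusion reporter; quantity: 2000 cells in each well; times: 4 h cell settling then 2 h compound exposure, 37 °C; detection: luminescence with SteadyLite reagent, 15 min at room temperature; evaluation: percent signal gain over controls, blank-subtracted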
Arbovirus inh = antivirals against arbovirus infection | 200,000 tested, 0.37% active | inhibition, % at 10 µM | arbovirus infection cell-based antiviral screen; in the data active = inhibition above about 30%
KCC2 sec1 = confirmation of human KCC2 transport modulators | 3,700 tested, 15% active | HEK293-KCC2, thallium flux, FluoZin2 fluorescence; stronger effect = higher value | shares compounds with KCC2 mod | AID 1713 | normalised thallium flux (F/F0 slope) at 10 µM;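 active = thallium flux slope above the same plate's solvent-only control mean plus 3 SD; inconclusive = the two replicate wells disagree; inactive = no significant difference from solvent-only control wells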
KCC2 bumet counter = bumetanide-insensitive thallium flux in KCC2 cells with ouabain, counter-screen. normalized thallium flux at 10 µM. AID 1714. shares compounds with KCC2 mod. HEK293-KCC2 + bumetanide/ouabain, thallium flux FluoZin2; stronger effect = higher value. 3,700 tested, 49% active;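 active = thallium entry rate above the same plate's blocked-transporter control wells by more than 3 SD; inconclusive = the two repeat wells disagree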;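 note: raw slope of fluorescence over initial fluorescence between 10 and 20 s after thallium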
KCC2 sec2 = confirmation of human KCC2 transport modulators; shares compounds with KCC2 mod; HEK293-KCC2, thallium flux FluoZin2 fluorescence; actives lie on both sides; F/F0 rise rate, 10–20 s post-thallium; normalized thallium flux at 10 µM; 3,700 tested, 23% active; AID 1715;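 active = thallium flux slope more than 3 SD above or below the plate's solvent-only control mean, mostly below; inconclusive = the two repeat wells disagreed; inactive = no significant shift from solvent-only controls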;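 note: raw slope with 0.1% DMSO as baseline and bumetanide as block control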
HEK counter1 = acts in parental HEK cells, KCC2 counter-screen; shares compounds with KCC2 mod; HEK293 parental cells, thallium flux FluoZin2, ouabain; baseline-ratio fluorescence slope, 10–20 s after thallium; thallium flux rate (normalised fluorescence) at 10 µM; 3,700 tested, 46% active; AID 1716;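 active = thallium flux rate significantly above the same plate's solvent-only control wells, beyond their mean plus 3 SD; inconclusive = the two replicate wells gave conflicting results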
KCC2 retest ouab = confirmation of human KCC2 modulators with ouabain; shares compounds with KCC2 mod; HEK293-KCC2, thallium flux FluoZin2 fluorescence; bidirectional: low = inhibitor, high = activator; raw Tl+ flux slope (below DMSO = inhibition, above = activation) at 10 µM; 3,700 tested, 48% active; AID 1717;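 active = thallium flux slope beyond 3 SD from same-plate DMSO control mean in most replicates, usually higher, sometimes lower; inconclusive = repeat tests gave conflicting results; inactive = no significant difference from controls in most replicates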;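 note: slope of initial-normalized fluorescence between seconds 10 and 20 after thallium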
HEK293 Tl flux2 = counter-screen for KCC2 modulators: effect in parental HEK293 cells. shares compounds with KCC2 mod. thallium flux FluoZin-2 fluorescence slope. thallium flux slope at 10 µM. 3,700 tested, 33% active;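 active = thallium flux slope above the same plate's solvent-control mean plus 3 SD in both duplicate wells; inconclusive = duplicate wells that disagreed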;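 note: run without ouabain in cells lacking the KCC2 cotransporter; slope of fluorescence scaled to its starting value between 10 and 20 s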
Active calls of the source: *; u = inconclusive; x = not tested or not shown.

SMILES | KCC2 mod | Calpain2 inh | PKD1 inh | ROMK mod | Mdm2 ligase inh | Arbovirus inh | KCC2 sec1 | KCC2 bumet counter | KCC2 sec2 | HEK counter1 | KCC2 retest ouab | HEK293 Tl flux2
O=C(Nc1ccc(F)cc1)Nc1ccccc1F | -0.22 | 19 | 1 | 0.056 | -16 | 4 | x | x | x | x | x | x
O=C(CNC(=O)c1ccc(S(=O)(=O)N2CCCC2)cc1)N/N=C/c1ccc(Cl)cc1Cl | 0.91 | 24 | 0 | 0.19 | -2 | 0 | x | x | x | x | x | x
c1ccc(CSc2nnc(-c3ccco3)n2Cc2ccco2)cc1 | x | -28 | 7 | -1 | -5 | 3 | 0.0056 | u | 0.026* | 0.0051* | 0.014* | 0.0086*
Cc1ccccc1NCC(=O)N/N=C/c1ccc([N+](=O)[O-])cc1 | -5.8* | 18 | -3 | -1.3 | 11 | 3 | 0.0075 | 0.0049 | u | 0.008 | 0.018 | 0.0099
CC1(C)CC(=O)C2=C(C1)c1c(ccc3ccccc13)NC2c1cc([N+](=O)[O-])cc([N+](=O)[O-])c1O (stereo unspecified) | -4.5* | -117 | -4 | 0.11 | 5 | 11 | 0.0053 | 0.005 | 0.027* | u | 0.016* | 0.01
COc1ccc(/C=N/N2CCN(C3c4ccccc4-c4ccccc43)CC2)cc1O | 0.35 | 0 | -5 | x | -6 | -27 | x | x | x | x | x | x
CN(C(=O)CSc1nc2ccccc2n1CCc1ccccc1)C1CCS(=O)(=O)C1 (stereo unspecified) | 9.5* | 25 | -6 | x | 2 | 1 | 0.0072 | 0.015* | 0.031 | 0.011* | u | 0.014*
CCOC(=O)Cn1c(=O)oc2cc(S(=O)(=O)N3CCc4ccccc43)ccc21 | -3.3* | -3 | -8 | x | -7 | -4 | 0.0092 | 0.006 | 0.031 | 0.0083 | 0.021 | 0.011
Cc1cccc(C)c1NC(=O)CSC(=O)c1sc2ccccc2c1Cl | 0.4 | -16 | x | x | -9 | x | x | x | x | x | x | x
O=C1CCCC(=O)C1Sc1ccc(Cl)cc1 | -2.6 | -9 | -6 | -0.15 | -19 | -1 | x | x | x | x | x | x
C/C(N)=C(/C#N)C(=O)CSc1cc(C)c2cc(C)cc(C)c2n1 | 4.1* | -2 | 5 | 0.094 | -21 | 3 | 0.018 | 0.0057 | 0.031 | u | 0.017 | 0.011
Cc1ccc(COc2ccccc2-c2cc(C(=O)N/N=C/c3cccnc3)[nH]n2)cc1 | -5.5* | 9 | x | x | 5 | x | 0.0064 | 0.0055 | u | u | 0.012* | 0.011
CCCCNc1cc(C(=O)O)cc(S(N)(=O)=O)c1Oc1ccccc1 | -6.4* | -52 | -24 | x | x | 1 | 0.0063 | 0.0046 | 0.023* | 0.0064 | 0.013* | 0.0094
O=C(NC(=S)NCCC1=CCCCC1)c1ccco1 | 79* | 13 | 5 | -0.15 | 0 | 4 | 0.034* | 0.16* | 0.046* | u | 0.11* | 0.037*
CCOC(=O)c1cnc(-c2cccc(OC)c2)[nH]c1=O | x | -40 | -9 | x | -14 | 12 | 0.0067 | u | 0.034 | 0.0083 | 0.019 | 0.011
O=c1cc(-c2ccccc2)nc2nc(SCc3ccccc3)[nH]n12 | x | -8 | 4 | 0.67 | -10 | -2 | 0.009 | 0.0067 | 0.029 | 0.0073 | 0.015* | 0.0099
COc1ccc(-n2c(SCC(=O)Nc3cc(C)on3)nc3ccccc3c2=O)cc1Cl | -0.29 | -14 | -2 | -0.095 | 5 | 3 | x | x | x | x | x | x
CCc1cc2c(cc3c(=O)n(CC(=O)N4CCN(c5ccccn5)CC4)nc(CC)n32)s1 | x | 2 | -6 | -0.27 | 22 | -7 | 0.0077 | 0.0045 | 0.03 | 0.0073 | 0.016 | 0.0097
c1ccc(-c2ccc(-n3ccnc3)cc2)cc1 | x | 6 | 2 | 0.25 | 4 | -1 | 0.009 | 0.0055 | u | 0.0035 | 0.017* | 0.01
COc1ccccc1-n1c(SCC(=O)NCc2ccc3c(c2)OCO3)nc2cc([N+](=O)[O-])ccc21 | 0.69 | -28 | -11 | -1.9 | 6 | -14 | x | x | x | x | x | x
